Key:
[1] = DPPH˙ scavenging activity; settings: 30 min, 515 nm; tested 10–100 µg mL^−1
Summary of the method: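 Test compound (10–100 µg mL⁻¹) or 80% methanol control was mixed 1:2 (v/v) with DPPH solution, shaken, and kept 30 min at room temperature in the dark. Absorbance was read at 515 nm. Scavenging % = 100 × (1 − A sample/A DPPH blank). Ferulic and syringic acids served as references. Run in triplicate.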

[2] = Cell viability; type: cell-based; settings: human, Caco-2 cells
Summary of the method: (§1)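 Caco-2 and Vero cells were grown in DMEM with 10% FBS, and HUVEC in DMEM-F12 with 10% FBS, at 37 °C and 5% CO₂. Cells were seeded at 5.000 per well 24 h before treatment. Test compound was diluted from a 100 mM DMSO stock into 1% FBS medium at 1, 10, 30, 50, 100 and 150 µM. Controls were 10% DMSO and medium alone. At 24, 48 and 72 h, cells got resazurin (0.5 mg mL⁻¹ solution) for 4 h, read at ex 560/em 590 nm. IC50 was from curve fitting.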

[3] = Cell viability; type: cell-based; settings: human, HUVEC cells
Summary of the method: as §1

[4] = Cell viability; type: cell-based; settings: African green monkey, Vero cells
Summary of the method: as §1

[5] = SO + additive at 200 ppm; for T 5 (5% mass loss) / T 10 (10% mass loss) / T 50 (50% mass loss) / T onset (decomposition temperature: onset temperature): TGA in air
Summary of the method: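 Thermogravimetry of sunflower oil with 200 ppm test compound: about 10 mg oil in a Pt crucible was heated from ambient to 700 °C at 5 °C min⁻¹ in air (60 mL min⁻¹), with N₂ purge on the balance. Onset temperature and temperatures at 5, 10 and 50% mass loss came from TG/DTG curves and were compared with unsupplemented oil.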

[6] = Lipoperoxidation; settings: SO + additive 200 ppm, 220 °C
Summary of the method: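 Sunflower oil with 200 ppm test compound was heated on a hot plate at 25, 100, 180 and 220 °C for 30 min (ramp 2 °C min⁻¹). Oil (0.5 mL) was vortexed with TBA/TCA/HCl and centrifuged 3500 rpm for 5 min. Supernatant was heated 90 °C for 15 min and read at 535 nm against an MDA curve, as nmol MDA per mL oil. Unsupplemented oil was the control. Run in triplicate.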

[7] = Schaal Oven Test, TBARS, sunflower oil; settings: 60 °C, over 12 days
Summary of the method: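 Schaal oven test (AOCS Cg5-97): supplemented olive or sunflower oil was held at 60 ± 5 °C in the dark for 12 days, sampled every 3 days. TBARS: oil was mixed with TBA/TCA/HCl and centrifuged. Supernatant was heated 90 °C for 15 min and read at 535 nm against an MDA curve (nmol MDA per mL oil). n = 3, compared with unsupplemented oil.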

[8] = Cytotoxic effect, summary over the three cell lines; type: cell-based; settings: human (Caco-2, HUVEC); African green monkey (Vero), Caco-2, HUVEC and Vero cells
Summary of the method: as §1

| SMILES | Antioxidant capacity (DPPH), IC50 [1] | IC50 at 24 h [2] | IC50 at 48 h [2] | IC50 at 72 h [2] | IC50 at 24 h [3] | IC50 at 48 h [3] | IC50 at 72 h [3] | IC50 at 24 h [4] | IC50 at 48 h [4] | IC50 at 72 h [4] | Increase of onset temperature of mass loss (Tonset) in comparison with SO [5] | T 5 (5% mass loss) [5] | T 10 (10% mass loss) [5] | T 50 (50% mass loss) [5] | T onset (decomposition temperature: onset temperature) [5] | Reduction in secondary oxidation (TBARS) in comparison with SOcontrol [6] | TBARS values compared with control [7] | IC50 [8] |
| --- | --- | --- | --- | --- | --- | --- | --- | --- | --- | --- | --- | --- | --- | --- | --- | --- | --- | --- |
| COc1cc(C(=O)O)cc(OC)c1O [Compound 4, syringic acid, reference compound] | 4.53 ± 0.19 µg/mL |  |  |  |  |  |  |  |  |  |  |  |  |  |  |  |  |  |
| CCOc1c(OC)cc(C(=O)O)cc1OC [Compound 5a, 4-Ethoxy-3,5-dimethoxybenzoic acid] | 9.20 ± 0.91 µg/mL | > 100 µM | > 100 µM | > 100 µM | > 100 µM | > 100 µM | > 100 µM | > 100 µM | > 100 µM | > 100 µM |  |  |  |  |  |  |  |  |
| CCCOc1c(OC)cc(C(=O)O)cc1OC [Compound 5b, 3,5-Dimethoxy-4-propoxybenzoic acid] | 11.47 ± 0.58 µg/mL | > 100 µM | > 100 µM | > 100 µM | > 100 µM | > 100 µM | > 100 µM | > 100 µM | > 100 µM | > 100 µM | 24 °C | 364 °C | 382 °C | 420 °C | 305 °C | 5 times |  |  |
| CCCCCOc1c(OC)cc(C(=O)O)cc1OC [Compound 5c, 3,5-Dimethoxy-4-(pentyloxy)benzoic acid] | 34.98 ± 2.23 µg/mL | > 100 µM | > 100 µM | > 100 µM | > 100 µM | > 100 µM | > 100 µM | > 100 µM | > 100 µM | > 100 µM | 37 °C | 368 °C | 388 °C | 426 °C | 318 °C | 5 times | decreased the TBARS values |  |
| CCCCCCOc1c(OC)cc(C(=O)O)cc1OC [Compound 5d, 4-(Hexyloxy)-3,5-dimethoxybenzoic acid] | >100 µg/mL | > 100 µM | > 100 µM | > 100 µM | > 100 µM | > 100 µM | > 100 µM | > 100 µM | > 100 µM | > 100 µM |  |  |  |  |  |  |  |  |
| CCCCCCCCOc1c(OC)cc(C(=O)O)cc1OC [Compound 5e, 3,5-Dimethoxy-4-(octyloxy)benzoic acid] | >100 µg/mL | > 100 µM | > 100 µM | > 100 µM | > 100 µM | 55.9 ± 1.06 µM | 53.3 ± 1.05 µM | > 100 µM | > 100 µM | > 100 µM |  |  |  |  |  |  |  | < 100 µM |
| CCCCCCCCCCOc1c(OC)cc(C(=O)O)cc1OC [Compound 5f, 4-(Decyloxy)-3,5-dimethoxybenzoic acid] | >100 µg/mL | > 100 µM | 70 ± 1.06 µM | 62.8 ± 1.07 µM | 47.2 ± 1.04 µM | 35.4 ± 1.04 µM | 29.3 ± 1.09 µM | > 100 µM | > 100 µM | > 100 µM |  |  |  |  |  |  |  | < 100 µM |

Source: article PMC11250141 (RSC Advances, 2024)
